For data set [1] the following is noted: "under the same conditions"; cited from earlier work.
A short description of another data set: Fe. Format: binding. Particulars: until molar ratio Fe (II) to peptide 1 of 1:1; peptide 1 10.0 μM; TBS pH 7.4.
The nature of data set [2]: Relaxivity r1, 0.5 T MR system. Type of data set: physicochemical. The following applies: TBS pH 7.4, 50.0 mM Tris, 50.0 mM NaCl, 37 °C, 1-100 μM, inversion recovery, slope of 1/T1 versus concentration.
Data set [3] in a line: Transmission electron microscopy, aggregation and disaggregation. Format: physicochemical. In short, it runs like this:
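Droplets of the peptide, the test compound, or the test compound bound to NK1R at 1:1 molar ratio were placed on carbon-coated holey grids. The NK1R sample alone was negatively stained with sodium phosphotungstate and dried at room temperature for 12 h before TEM imaging.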

Data set [4] deals with probe 1 (terpyridine-Fe (II) complex of the Gd (III)-DOTA peptide 1, a modified substance P). The data set is described as follows: T1 relaxation rate.
Data set [5] shares this target. The data set is described as follows: fluorescence polarisation. A general note: Polarisation of emitted light reports the rotation of a fluorescent probe.
The target is the same in data set [6]. The data set can be described thus: other fluorescence titration.

As for `O=C([O-])CN(CCN(CC(=O)[O-])CC(=O)O)CCN(CC(=O)[O-])CC(=O)O.[Gd+3]` [Gd-(DTPA)], the “relaxivity r1, clinical contrast agents” value in data set [1] was 4.6 mM⁻¹ s⁻¹.
Regarding `CC(O)CN1CCN(CC(=O)[O-])CCN(CC(=O)[O-])CCN(CC(=O)[O-])CC1.[Gd+3]` (stereo not shown) [Gd-(HP-DO3A)], the “relaxivity r1, clinical contrast agents” value in data set [1] was 4.3 mM⁻¹ s⁻¹.
For the molecule “MLGFFQQPKPRKKKKKK(Tpy)K(Tpy)KK(Dye)DOTA [peptide 1]”, the “fluorescence at 610 nm upon addition of Fe (II) ions” value in the data set “Fe” was “decreased”. Further, the “relaxivity r1” value in data set [2] is 11.8 mM⁻¹ s⁻¹. Besides, the “length (TEM)” value in data set [3] (nanofibers, peptide 1 alone, 10.0 μM in TBS pH 7.4) is given as “several hundred nm”. Also, the “diameter (TEM)” value in data set [3] (threadlike network of nanofibers, peptide 1 alone, 10.0 μM in TBS pH 7.4) is listed as “approximately 3.5 nm”.
The stoichiometry N is the number of molecules, sites or subunits per partner or assembly. What is called Kd is the concentration at which binding is half-saturated. Higher therefore signals lower affinity. With “neurokinin-1 receptor (NK1R), recombinant”, the stoichiometry N in data set [4] was 1 probe 1:NK1R. In addition, in data set [5], the Kd was 2300 nM. Also, the fold increase of the fluorescence intensity of probe 1 at 610 nm in data set [6] was determined as 3 fold.

B1: NK1R: recombinant NK1R (TACR1) expressed in Rosetta (DE3), purified using nickel affinity chromatography (protein)
chain: MDNVLPVDSDLSPNISTNTSEPNQFVQPAWQIVLWAAAYTVIVVTSVVGNVVVMWIILAHKRMRTVTNYFLVNLAFAEASMAAFNTVVNFTYAVHNEWYYGLFYCKFHNFFPIAAVFASIYSMTAVAFDRYMAIIHPLQPRLSATATKVVICVIWVLALLLAFPQGYYSTTETMPSRVVCMIEWPEHPNKIYEKVYHICVTVLIYFLPLLVIGYAYTVVGITLWASEIPGDSSDRYHEQVSAKRKVVKMMIVVVCTFAICWLPFHIFFLLPYINPDLYLKKFIQQVYLAIMWLAMSSTMYNPIIYCCLNDRFRLGFKHAFRCCPFISAGDYEGLEMKSTRYLQTQGSVYKVSRLETTISTVVGAHEEEPEDGPKATPSSLDLTSNCSSRSDSKTMTESFSFSSNVLS
As to B1, the “diameter (TEM)” value in data set [3] (NK1R multimers, 1.0 μM, stained with sodium phosphotungstate 2.0 wt%, TBS pH 7.4) was “approximately 3.8 nm”.

Values taken from publication PMC4180826 (Scientific Reports, 2014).
